For series [1], the system named is E. coli CFT073 nalidixic acid resistant line. The series can be described thus: Galleria mellonella infection model, survival. The following applies: nalidixic acid at 50 mg per body weight kg; 48 h. Type of series: in vivo. The gist of the method: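 Nalidixic acid-resistant strain was grown overnight in Mueller-Hinton II broth and washed twice in PBS. Larvae got 10^7 CFU in 10 μl PBS into the hemocoel via the first left proleg, then treatment via the second right proleg. Monotherapy doses were 10–100 mg/kg. Controls were PBS-only and untreated infected larvae. Larvae were kept at 37 °C for 48 h, with survival scored every 6 h.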

In series [2] the test system is Galleria mellonella larvae. The series can be described thus: Toxicity in Galleria mellonella larvae. To be noted: uninfected larvae injected with 10, 25, 50, 100 and 200 mg per body weight kg. The format is in vivo. The method in brief:
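Age- and weight-defined larvae, stored at 15 °C without food, were used uninfected. Groups of 10 larvae received hemocoel injections of test compound or nalidixic acid at 10, 25, 50, 100 and 200 mg/kg body weight, given with a 10 μl syringe.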

As for `CCn1cc(C(=O)O)c(=O)c2ccc(C)nc21` [Nalidixic acid, nalidixic acid], in series [1], the “improvement of survival of infected larvae, monotherapy” value was “approximately 25%”. Besides, the toxicity in larvae result in series [2] is reported as “no toxicity”.

Values taken from paper PMC8724909 (Molecular Systems Design & Engineering, 2021).
